Results as given in ChEMBL document CHEMBL3865847, “The synthesis and biological evaluation of alkyl and benzyl naphthyridinium analogs of eupolauridine as potential antimicrobial and cytotoxic agents” (Bioorg Med Chem, 2016).

Tested on: Candida albicans
Experiment: Antimicrobial activity against Candida albicans B311
Assay type: functional
Settings: not given
How it was run: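 Cultured in Sabouraud dextrose broth 24 h, counted by hemocytometer, diluted to 10,000 CFU/mL. Added to serially diluted samples in 96-well plates, top final concentration 50 µg/mL (≤2.5% DMSO), incubated 37 °C. Growth by A630. MIC is the lowest concentration giving 80% inhibition against controls; IC50 from concentration versus % growth plots.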

Q: Which results are given for C[n+]1ccc2c3c(nc4cc5c(cc42)OCO5)-c2ccccc2-c31.[I-]?
A: IC50: 16.1 µg/mL; MIC80: 25 µg/mL

Q: What does the source list for [Br-].c1ccc(C[n+]2ccc3ccnc4c3c2-c2ccccc2-4)cc1?
A: IC50: 4.17 µg/mL; MIC80: 6.25 µg/mL

Q: Which results are given for Fc1ccc2c(c1)-c1c3c-2nccc3cc[n+]1Cc1ccccc1.[Br-]?
A: IC50: 1.5 µg/mL; MIC80: 3.12 µg/mL

Q: With Fc1ccc(C[n+]2ccc3ccnc4c3c2-c2ccccc2-4)cc1.[Br-] as the compound, how does the IC50 read?
A: 9.33 µg/mL

Q: And the MIC80?
A: 12.5 µg/mL

Q: Which results are given for [Br-].c1ccc(C[n+]2ccc3c4c(nc5cc6c(cc53)OCO6)-c3ccccc3-c42)cc1?
A: IC50: 5.17 µg/mL; MIC80: 12.5 µg/mL

Tested on: Cryptococcus neoformans
Experiment: Antimicrobial activity against Cryptococcus neoformans ATCC 52657
Assay type: functional
Settings: not given
How it was run: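 Grown in mycophil broth 72 h, hemocytometer-counted, diluted to 200,000 CFU/mL. Exposed to diluted samples in 96-well plates, maximum final 50 µg/mL (DMSO up to 2.5%), incubated 30 °C. A630 readout. MIC is the lowest concentration inhibiting 80% of growth versus controls; IC50 read from concentration versus % growth graphs.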

Q: For C[n+]1ccc2c3c(nc4cc5c(cc42)OCO5)-c2ccccc2-c31.[I-], which IC50 is on record?
A: 0.37 µg/mL

Q: What about the MIC80 of the same compound?
A: 1.56 µg/mL

Q: Which results are given for [Br-].c1ccc(C[n+]2ccc3ccnc4c3c2-c2ccccc2-4)cc1?
A: IC50: 0.43 µg/mL; MIC80: 1.56 µg/mL

Q: For Fc1ccc2c(c1)-c1c3c-2nccc3cc[n+]1Cc1ccccc1.[Br-], which IC50 is on record?
A: 0.52 µg/mL

Q: And the MIC80?
A: 0.78 µg/mL

Q: Which results are given for Fc1ccc(C[n+]2ccc3ccnc4c3c2-c2ccccc2-4)cc1.[Br-]?
A: IC50: 0.87 µg/mL; MIC80: 3.12 µg/mL

Q: Which IC50 does the source give for [Br-].c1ccc(C[n+]2ccc3c4c(nc5cc6c(cc53)OCO6)-c3ccccc3-c42)cc1 here?
A: 0.57 µg/mL

Q: And the MIC80?
A: 3.12 µg/mL

Tested on: Mycobacterium intracellulare
Experiment: Antimicrobial activity against Mycobacterium intracellulare ATCC 23068
Assay type: functional
Settings: not given
How it was run: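 Mycobacterium grown 72 h in Middlebrook medium with OADC supplement, diluted 1:30 in broth. Incubated at 37 °C with diluted samples in 96-well plates, highest final 50 µg/mL, DMSO at most 2.5%. Absorbance at 630 nm. MIC = lowest concentration with 80% growth inhibition relative to controls; IC50 from concentration versus % growth plots.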

Q: For C[n+]1ccc2c3c(nc4cc5c(cc42)OCO5)-c2ccccc2-c31.[I-], which MIC80 is on record?
A: 50 µg/mL

Q: For Fc1ccc2c(c1)-c1c3c-2nccc3cc[n+]1Cc1ccccc1.[Br-], which MIC80 is on record?
A: 50 µg/mL

Tested on: Plasmodium falciparum
Experiment: Antimalarial activity against Plasmodium falciparum D6 infected in RBC after 48 hrs by lactate dehydrogenase assay
Assay type: functional
Settings: D6, 48 h
How it was run: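 Parasites grown in A+ human erythrocytes in RPMI 1640 with 10% A+ human serum, 25 mM HEPES, 27 mM bicarbonate, 60 µg/mL amikacin, 37 °C under 90% N2/5% O2/5% CO2. Infected cells exposed 48 h in microtiter wells, highest concentration 4.8 µg/mL. Growth read by Malstat reagent (parasite LDH) with nitro blue tetrazolium reduction, absorbance 630 nm.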

Q: With C[n+]1ccc2c3c(nc4cc5c(cc42)OCO5)-c2ccccc2-c31.[I-] as the compound, how does the IC50 read?
A: 0.028 µg/mL

Q: For [Br-].c1ccc(C[n+]2ccc3ccnc4c3c2-c2ccccc2-4)cc1, which IC50 is on record?
A: 0.0225 µg/mL

Q: For Fc1ccc2c(c1)-c1c3c-2nccc3cc[n+]1Cc1ccccc1.[Br-], which IC50 is on record?
A: 0.033 µg/mL

Q: For Fc1ccc(C[n+]2ccc3ccnc4c3c2-c2ccccc2-4)cc1.[Br-], which IC50 is on record?
A: 0.017 µg/mL

Q: Which IC50 does the source give for [Br-].c1ccc(C[n+]2ccc3c4c(nc5cc6c(cc53)OCO6)-c3ccccc3-c42)cc1 here?
A: 0.0094 µg/mL

Tested on: not listed separately
Experiment: Cytotoxicity against human SK-MEL cells assessed as cell growth inhibition after 48 hrs by neutral red dye based assay
Assay type: functional
Settings: not given
How it was run: (§1)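 Cells kept in RPMI-1640 with 10% bovine serum and 60 µg/mL amikacin, 37 °C, 5% CO2. Seeded at 25,000 cells/well, left 24 h to adhere. Samples diluted in RPMI added, highest final concentration 10 µg/mL. Growth measured by neutral red uptake after 48 h exposure.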

Q: For C[n+]1ccc2c3c(nc4cc5c(cc42)OCO5)-c2ccccc2-c31.[I-], which IC50 is on record?
A: 5 µg/mL

Q: With [Br-].c1ccc(C[n+]2ccc3ccnc4c3c2-c2ccccc2-4)cc1 as the compound, how does the IC50 read?
A: 5.4 µg/mL

Q: Which IC50 does the source give for Fc1ccc2c(c1)-c1c3c-2nccc3cc[n+]1Cc1ccccc1.[Br-] here?
A: 5.6 µg/mL

Q: With Fc1ccc(C[n+]2ccc3ccnc4c3c2-c2ccccc2-4)cc1.[Br-] as the compound, how does the IC50 read?
A: 6 µg/mL

Q: With [Br-].c1ccc(C[n+]2ccc3c4c(nc5cc6c(cc53)OCO6)-c3ccccc3-c42)cc1 as the compound, how does the IC50 read?
A: 0.55 µg/mL

Tested on: not listed separately
Experiment: Cytotoxicity against human KB cells assessed as cell growth inhibition after 48 hrs by neutral red dye based assay
Assay type: functional
Settings: not given
How it was run: as §1

Q: With C[n+]1ccc2c3c(nc4cc5c(cc42)OCO5)-c2ccccc2-c31.[I-] as the compound, how does the IC50 read?
A: 4.2 µg/mL

Q: For Fc1ccc2c(c1)-c1c3c-2nccc3cc[n+]1Cc1ccccc1.[Br-], which IC50 is on record?
A: 1.3 µg/mL

Q: With Fc1ccc(C[n+]2ccc3ccnc4c3c2-c2ccccc2-4)cc1.[Br-] as the compound, how does the IC50 read?
A: > 10 µg/mL

Q: For [Br-].c1ccc(C[n+]2ccc3c4c(nc5cc6c(cc53)OCO6)-c3ccccc3-c42)cc1, which IC50 is on record?
A: 1 µg/mL

Tested on: not listed separately
Experiment: Cytotoxicity against human BT549 cells assessed as cell growth inhibition after 48 hrs by neutral red dye based assay
Assay type: functional
Settings: BT-549, 48 h
How it was run: as §1

Q: For C[n+]1ccc2c3c(nc4cc5c(cc42)OCO5)-c2ccccc2-c31.[I-], which IC50 is on record?
A: 1.2 µg/mL

Q: With Fc1ccc2c(c1)-c1c3c-2nccc3cc[n+]1Cc1ccccc1.[Br-] as the compound, how does the IC50 read?
A: 2.5 µg/mL

Q: For Fc1ccc(C[n+]2ccc3ccnc4c3c2-c2ccccc2-4)cc1.[Br-], which IC50 is on record?
A: 7.5 µg/mL

Q: With [Br-].c1ccc(C[n+]2ccc3c4c(nc5cc6c(cc53)OCO6)-c3ccccc3-c42)cc1 as the compound, how does the IC50 read?
A: 1.3 µg/mL

Tested on: not listed separately
Experiment: Cytotoxicity against human SKOV3 cells assessed as cell growth inhibition after 48 hrs by neutral red dye based assay
Assay type: functional
Settings: SK-OV-3, 48 h
How it was run: as §1

Q: Which IC50 does the source give for C[n+]1ccc2c3c(nc4cc5c(cc42)OCO5)-c2ccccc2-c31.[I-] here?
A: 1.2 µg/mL

Q: For [Br-].c1ccc(C[n+]2ccc3ccnc4c3c2-c2ccccc2-4)cc1, which IC50 is on record?
A: 1.5 µg/mL

Q: With Fc1ccc2c(c1)-c1c3c-2nccc3cc[n+]1Cc1ccccc1.[Br-] as the compound, how does the IC50 read?
A: 0.53 µg/mL

Q: Which IC50 does the source give for Fc1ccc(C[n+]2ccc3ccnc4c3c2-c2ccccc2-4)cc1.[Br-] here?
A: 1.5 µg/mL

Q: With [Br-].c1ccc(C[n+]2ccc3c4c(nc5cc6c(cc53)OCO6)-c3ccccc3-c42)cc1 as the compound, how does the IC50 read?
A: 0.6 µg/mL

Tested on: not listed separately
Experiment: Cytotoxicity against African green monkey Vero cells assessed as cell growth inhibition at 10 ug/ml after 48 hrs by neutral red dye based assay
Assay type: toxicity
Settings: chlorocebus sabaeus
How it was run: as §1

Q: For C[n+]1ccc2c3c(nc4cc5c(cc42)OCO5)-c2ccccc2-c31.[I-], which Activity is on record?
A: Non-Toxic

Q: Which Activity does the source give for [Br-].c1ccc(C[n+]2ccc3ccnc4c3c2-c2ccccc2-4)cc1 here?
A: Non-Toxic

Q: For Fc1ccc2c(c1)-c1c3c-2nccc3cc[n+]1Cc1ccccc1.[Br-], which Activity is on record?
A: Non-Toxic

Q: For Fc1ccc(C[n+]2ccc3ccnc4c3c2-c2ccccc2-4)cc1.[Br-], which Activity is on record?
A: Non-Toxic

Q: Which Activity does the source give for [Br-].c1ccc(C[n+]2ccc3c4c(nc5cc6c(cc53)OCO6)-c3ccccc3-c42)cc1 here?
A: Non-Toxic

Tested on: not listed separately
Experiment: Inhibition of Candida albicans DNA topoisomerase 1 using pHOT1 as substrate after 30 mins by agarose gel electrophoresis
Settings: not given
How it was run: (§2)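 Relaxation of supercoiled to relaxed DNA by TopoI measured with a commercial TopoI drug kit following kit protocol. IC50 calculated from dose-response curves of % inhibition versus concentration.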

Q: Which IC50 does the source give for C[n+]1ccc2c3c(nc4cc5c(cc42)OCO5)-c2ccccc2-c31.[I-] here?
A: 0.425 µg/mL

Q: With [Br-].c1ccc(C[n+]2ccc3ccnc4c3c2-c2ccccc2-4)cc1 as the compound, how does the IC50 read?
A: 19 µg/mL

Q: With Fc1ccc(C[n+]2ccc3ccnc4c3c2-c2ccccc2-4)cc1.[Br-] as the compound, how does the IC50 read?
A: 40 µg/mL

Q: With [Br-].c1ccc(C[n+]2ccc3c4c(nc5cc6c(cc53)OCO6)-c3ccccc3-c42)cc1 as the compound, how does the IC50 read?
A: 0.52 µg/mL

Biological target: T1, DNA topoisomerase 1 (Homo sapiens, UniProt P11387)
T1 sequence (P11387 whole entry): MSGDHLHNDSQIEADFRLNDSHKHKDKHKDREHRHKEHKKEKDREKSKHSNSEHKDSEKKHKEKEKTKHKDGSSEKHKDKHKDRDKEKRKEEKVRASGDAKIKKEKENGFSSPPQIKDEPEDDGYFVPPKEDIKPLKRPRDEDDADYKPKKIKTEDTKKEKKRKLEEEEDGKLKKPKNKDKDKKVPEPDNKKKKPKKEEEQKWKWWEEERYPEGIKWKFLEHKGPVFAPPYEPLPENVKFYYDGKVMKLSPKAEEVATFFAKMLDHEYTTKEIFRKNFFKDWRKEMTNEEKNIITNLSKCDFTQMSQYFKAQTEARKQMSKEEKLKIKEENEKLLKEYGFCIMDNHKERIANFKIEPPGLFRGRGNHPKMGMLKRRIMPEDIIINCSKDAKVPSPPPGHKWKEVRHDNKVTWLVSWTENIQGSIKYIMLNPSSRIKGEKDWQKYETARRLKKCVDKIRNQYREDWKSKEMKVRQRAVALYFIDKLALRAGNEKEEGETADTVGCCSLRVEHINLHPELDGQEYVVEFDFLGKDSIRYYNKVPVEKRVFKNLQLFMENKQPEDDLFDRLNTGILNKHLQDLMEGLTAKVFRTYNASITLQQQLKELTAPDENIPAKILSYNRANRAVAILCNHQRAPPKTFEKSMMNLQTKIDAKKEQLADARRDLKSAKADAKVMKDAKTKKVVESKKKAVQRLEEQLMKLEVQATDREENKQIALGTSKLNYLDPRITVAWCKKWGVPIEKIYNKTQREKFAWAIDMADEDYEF
Experiment: Inhibition of human DNA topoisomerase 1 using pHOT1 as substrate after 30 mins by agarose gel electrophoresis
Settings: not given
How it was run: as §2

Q: For C[n+]1ccc2c3c(nc4cc5c(cc42)OCO5)-c2ccccc2-c31.[I-], which IC50 is on record?
A: 1.02 µM

Q: For [Br-].c1ccc(C[n+]2ccc3ccnc4c3c2-c2ccccc2-4)cc1, which IC50 is on record?
A: 101 µM

Q: With Fc1ccc(C[n+]2ccc3ccnc4c3c2-c2ccccc2-4)cc1.[Br-] as the compound, how does the IC50 read?
A: 127 µM

Q: With [Br-].c1ccc(C[n+]2ccc3c4c(nc5cc6c(cc53)OCO6)-c3ccccc3-c42)cc1 as the compound, how does the IC50 read?
A: 1.11 µM

Tested on: not listed separately
Experiment: Selectivity index, ratio of IC50 for human DNA topoisomerase 1 to IC50 for Candida albicans DNA topoisomerase 1
Settings: not given

Q: For C[n+]1ccc2c3c(nc4cc5c(cc42)OCO5)-c2ccccc2-c31.[I-], which Ratio IC50 is on record?
A: 0.94

Q: Which Ratio IC50 does the source give for [Br-].c1ccc(C[n+]2ccc3ccnc4c3c2-c2ccccc2-4)cc1 here?
A: 0.5

Q: With Fc1ccc(C[n+]2ccc3ccnc4c3c2-c2ccccc2-4)cc1.[Br-] as the compound, how does the Ratio IC50 read?
A: 0.8

Q: Which Ratio IC50 does the source give for [Br-].c1ccc(C[n+]2ccc3c4c(nc5cc6c(cc53)OCO6)-c3ccccc3-c42)cc1 here?
A: 1
